Test system: HEK-293T
Experiment: Multiplex assay against HEK293T;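 as to Population Tubulin-Different-Phenotype (%): share of the cells with healthy nuclei that show this phenotype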
Format: toxicity, cell-based
Conditions: human
Method in brief: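 Imaging took place on a CQ1 microscope at 37°C and 5% CO2 once compound had been added to live cells stained at seeding with Hoechst33342, BioTracker Green Microtubule Cytoskeleton Dye, MitoTracker Red and Annexin V Alexa Fluor 680. CellPathfinder machine-learning gating classed cells as Hoechst high-intensity objects or normal cells, classed normal cells as having healthy, pyknosed or fragmented nuclei, and classed pyknosed cells as mitotic or apoptotic. Tubulin, mitochondrial-mass and membrane-permeability phenotypes are per cents of the healthy-nucleus cells.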

[1] = 12 h, 1 µM, compound concentration 1 uM, replicate 1
[2] = 12 h, 1 µM, compound concentration 1 uM, replicate 2
[3] = 12 h, 10 µM, compound concentration 10 uM, replicate 1
[4] = 12 h, 10 µM, compound concentration 10 uM, replicate 2
[5] = 24 h, 1 µM, compound concentration 1 uM, replicate 1
[6] = 24 h, 1 µM, compound concentration 1 uM, replicate 2
[7] = 24 h, 10 µM, compound concentration 10 uM, replicate 1
[8] = 24 h, 10 µM, compound concentration 10 uM, replicate 2
[9] = 48 h, 1 µM, compound concentration 1 uM, replicate 1
[10] = 48 h, 1 µM, compound concentration 1 uM, replicate 2
[11] = 48 h, 10 µM, compound concentration 10 uM, replicate 1
[12] = 48 h, 10 µM, compound concentration 10 uM, replicate 2

CN1CCC(=C2c3ccccc3CC(=O)c3sccc32)CC1.O=C(O)/C=C/C(=O)O [KETOTIFEN FUMARATE]
Population Apoptotic (%) [1]: 46% | Population Fragmented Nuclei (%) [1]: 10% | Population Healthy Nuclei (%) [1]: 37% | Population Hoechst High Intensity Objects (%) [1]: 13% | Population Membrane Permeable-Phenotype (%) [1]: 5% | Population Mitochondria Different-Phenotype (%) [1]: 73% | Population Mitotic Cells (%) [1]: 53% | Population Normal (%) [1]: 86% | Population Pyknosed Nuclei (%) [1]: 51% | Population Tubulin-Different-Phenotype (%) [1]: 40% | Total Cell Count [1]: 288 | Population Apoptotic (%) [2]: 13% | Population Fragmented Nuclei (%) [2]: 4% | Population Healthy Nuclei (%) [2]: 40% | Population Hoechst High Intensity Objects (%) [2]: 4% | Population Membrane Permeable-Phenotype (%) [2]: 12% | Population Mitochondria Different-Phenotype (%) [2]: 17% | Population Mitotic Cells (%) [2]: 86% | Population Normal (%) [2]: 95% | Population Pyknosed Nuclei (%) [2]: 54% | Population Tubulin-Different-Phenotype (%) [2]: 28% | Total Cell Count [2]: 211 | Population Apoptotic (%) [3]: 71% | Population Fragmented Nuclei (%) [3]: 11% | Population Healthy Nuclei (%) [3]: 28% | Population Hoechst High Intensity Objects (%) [3]: 10% | Population Membrane Permeable-Phenotype (%) [3]: 4% | Population Mitochondria Different-Phenotype (%) [3]: 98% | Population Mitotic Cells (%) [3]: 28% | Population Normal (%) [3]: 89% | Population Pyknosed Nuclei (%) [3]: 60% | Population Tubulin-Different-Phenotype (%) [3]: 97% | Total Cell Count [3]: 298 | Population Apoptotic (%) [4]: 54% | Population Fragmented Nuclei (%) [4]: 7% | Population Healthy Nuclei (%) [4]: 22% | Population Hoechst High Intensity Objects (%) [4]: 5% | Population Membrane Permeable-Phenotype (%) [4]: 0% | Population Mitochondria Different-Phenotype (%) [4]: 100% | Population Mitotic Cells (%) [4]: 45% | Population Normal (%) [4]: 94% | Population Pyknosed Nuclei (%) [4]: 69% | Population Tubulin-Different-Phenotype (%) [4]: 100% | Total Cell Count [4]: 177 | Population Apoptotic (%) [5]: 50% | Population Fragmented Nuclei (%) [5]: 12% | Population Healthy Nuclei (%) [5]: 42% | Population Hoechst High Intensity Objects (%) [5]: 8% | Population Membrane Permeable-Phenotype (%) [5]: 7% | Population Mitochondria Different-Phenotype (%) [5]: 67% | Population Mitotic Cells (%) [5]: 49% | Population Normal (%) [5]: 91% | Population Pyknosed Nuclei (%) [5]: 44% | Population Tubulin-Different-Phenotype (%) [5]: 49% | Total Cell Count [5]: 307 | Population Apoptotic (%) [6]: 13% | Population Fragmented Nuclei (%) [6]: 3% | Population Healthy Nuclei (%) [6]: 55% | Population Hoechst High Intensity Objects (%) [6]: 2% | Population Membrane Permeable-Phenotype (%) [6]: 14% | Population Mitochondria Different-Phenotype (%) [6]: 20% | Population Mitotic Cells (%) [6]: 86% | Population Normal (%) [6]: 97% | Population Pyknosed Nuclei (%) [6]: 41% | Population Tubulin-Different-Phenotype (%) [6]: 48% | Total Cell Count [6]: 251 | Population Apoptotic (%) [7]: 75% | Population Fragmented Nuclei (%) [7]: 12% | Population Healthy Nuclei (%) [7]: 32% | Population Hoechst High Intensity Objects (%) [7]: 11% | Population Membrane Permeable-Phenotype (%) [7]: 1% | Population Mitochondria Different-Phenotype (%) [7]: 97% | Population Mitotic Cells (%) [7]: 24% | Population Normal (%) [7]: 88% | Population Pyknosed Nuclei (%) [7]: 55% | Total Cell Count [7]: 313 | Population Apoptotic (%) [8]: 74% | Population Fragmented Nuclei (%) [8]: 4% | Population Healthy Nuclei (%) [8]: 35% | Population Hoechst High Intensity Objects (%) [8]: 4% | Population Membrane Permeable-Phenotype (%) [8]: 3% | Population Mitochondria Different-Phenotype (%) [8]: 95% | Population Mitotic Cells (%) [8]: 25% | Population Normal (%) [8]: 95% | Population Pyknosed Nuclei (%) [8]: 59% | Population Tubulin-Different-Phenotype (%) [8]: 98% | Total Cell Count [8]: 180 | Population Apoptotic (%) [9]: 35% | Population Fragmented Nuclei (%) [9]: 12% | Population Healthy Nuclei (%) [9]: 40% | Population Hoechst High Intensity Objects (%) [9]: 15% | Population Membrane Permeable-Phenotype (%) [9]: 7% | Population Mitochondria Different-Phenotype (%) [9]: 52% | Population Mitotic Cells (%) [9]: 64% | Population Normal (%) [9]: 84% | Population Pyknosed Nuclei (%) [9]: 46% | Population Tubulin-Different-Phenotype (%) [9]: 52% | Total Cell Count [9]: 369 | Population Apoptotic (%) [10]: 16% | Population Fragmented Nuclei (%) [10]: 4% | Population Healthy Nuclei (%) [10]: 79% | Population Hoechst High Intensity Objects (%) [10]: 4% | Population Membrane Permeable-Phenotype (%) [10]: 10% | Population Mitochondria Different-Phenotype (%) [10]: 11% | Population Mitotic Cells (%) [10]: 83% | Population Normal (%) [10]: 95% | Population Pyknosed Nuclei (%) [10]: 16% | Population Tubulin-Different-Phenotype (%) [10]: 38% | Total Cell Count [10]: 468 | Population Apoptotic (%) [11]: 71% | Population Fragmented Nuclei (%) [11]: 21% | Population Healthy Nuclei (%) [11]: 40% | Population Hoechst High Intensity Objects (%) [11]: 13% | Population Membrane Permeable-Phenotype (%) [11]: 2% | Population Mitochondria Different-Phenotype (%) [11]: 93% | Population Mitotic Cells (%) [11]: 28% | Population Normal (%) [11]: 86% | Population Pyknosed Nuclei (%) [11]: 38% | Population Tubulin-Different-Phenotype (%) [11]: 95% | Total Cell Count [11]: 362 | Population Apoptotic (%) [12]: 72% | Population Fragmented Nuclei (%) [12]: 2% | Population Healthy Nuclei (%) [12]: 70% | Population Hoechst High Intensity Objects (%) [12]: 4% | Population Membrane Permeable-Phenotype (%) [12]: 5% | Population Mitochondria Different-Phenotype (%) [12]: 86% | Population Mitotic Cells (%) [12]: 27% | Population Normal (%) [12]: 95% | Population Pyknosed Nuclei (%) [12]: 26% | Population Tubulin-Different-Phenotype (%) [12]: 93% | Total Cell Count [12]: 215

Source: ChEMBL document CHEMBL4689842, “EUbOPEN Chemogenomics Library wave 1” (2021)
